ChEMBL document CHEMBL3098087, “Synthesis and evaluation of (-)- and (+)-[¹¹C]galanthamine as PET tracers for cerebral acetylcholinesterase imaging” (Bioorg Med Chem, 2014)

Assays:
Cerebellum = assay: Biodistribution in ddY mouse cerebellum at 3.7 MBq, iv after 30 mins by gamma counting; format: ADME, organism-based; conditions: in vivo, 0.5 h
Summary of the method: (§1)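 ddY male mice, seven weeks old, 20–25 g, received 3.7 MBq of tracer. Five animals per time point, up to 60 min, were killed by exsanguination. Blood and brain, or striatum and cerebellum, were excised, weighed and gamma-counted. Uptake is expressed as %ID/g of tissue.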

Striatum [1] = assay: Biodistribution in ddY mouse striatum at 3.7 MBq, iv after 30 mins by gamma counting; format: ADME, organism-based; conditions: in vivo, 0.5 h; summary of the method: as §1
Brain [2] = assay: Biodistribution in ddY mouse brain at 3.7 MBq, iv after 10 mins by gamma counting; format: ADME, organism-based; conditions: in vivo; summary of the method: as §1
Striatum [3] = assay: Drug uptake in Wistar rat striatum at 10 mM after 30 mins by autoradiography analysis counting in presence of donepezil; format: ADME, tissue-based; conditions: 0.5 h, 10000 µM
Striatum [4] = assay: Drug uptake in Wistar rat striatum at 2.2 […]/200 uL after 30 mins by autoradiography analysis; format: ADME, tissue-based; conditions: in vitro, 0.5 h
Summary of the method: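 Coronal brain sections (20 µm) from male Wistar rats were thaw-mounted on silane-coated slides. Sections were incubated with tracer in binding buffer for 30 min at 4°C, then washed with ice-cold buffer and water. They were exposed to imaging plates for 6 h alongside calibrated 11C standards.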

Brain [5] = assay: Biodistribution in ddY mouse brain at 74 MBq, iv after 10 to 30 mins by PET analysis; conditions: in vivo
Striatum [6] = assay: Biodistribution in ddY mouse striatum at 3.7 MBq, iv by gamma counting in presence of donepezil; conditions: in vivo

SMILES | Drug uptake (Cerebellum) | Drug uptake (Striatum [1]) | Drug uptake (Brain [2]) | Drug uptake (Striatum [3]) | Drug uptake (Striatum [4]) | Drug uptake (Brain [5]) | Drug uptake (Striatum [6])
COc1ccc2c3c1O[C@@H]1C[C@H](O)C=C[C@]31CCN([11CH3])C2 | 1.5 % ID/g | 1.5 % ID/g | 2.1 % ID/g | – | – | – | –
COc1ccc2c3c1O[C@H]1C[C@@H](O)C=C[C@@]31CCN([11CH3])C2 | 1.7 % ID/g | 2.1 % ID/g | 2.1 % ID/g | Not Active | Active | Active | 1.3 % ID/g
